In ChEMBL document CHEMBL4190247, “Monastrol, a 3,4-dihydropyrimidin-2(1H)-thione, as structural scaffold for the development of modulators for GHB high-affinity binding sites and α1β2δ GABAA receptors” (Eur J Med Chem, 2017):
Calls of active or inactive are those of the source. The calls are words filed in the database; no cut-off is given here.

Key:
Rattus norvegicus [1] = species on record: Rattus norvegicus; test: Modulation of [3H]NCS-382 binding to alpha4betadelta GABAA receptor in rat cortical membranes assessed as [3H]NCS-382 binding at 100 uM after 1 hr by TopCount scintillation counting method relative to control; type: cell membranes
Summary of the method: (§1)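 Rat cortical membrane homogenate (50-70 µg protein per well) incubated with 16 nM [³H]NCS-382 and increasing analogue concentrations, 1 hr at 0-4 °C. Bound ligand collected by rapid filtration on GF/C filters and counted by scintillation. Single-point screen at 100 µM; cooperativity factor (α) and modulator Kb obtained by curve fitting. Triplicates, at least three independent experiments.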

Rattus norvegicus [2] = species on record: Rattus norvegicus; test: Modulation of [3H]NCS-382 binding to alpha4betadelta GABAA receptor in rat cortical membranes after 1 hr by TopCount scintillation counting method; type: cell membranes; summary of the method: as §1
[3] = molecular target: T1, Gamma-aminobutyric acid receptor subunit alpha-1/beta-2/delta (Homo sapiens) (UniProt P14867+P47870+O14764); test: (§2) Modulation of human alpha1beta2delta GABAA receptor expressed in Xenopus laevis oocytes assessed as increase in GABA-induced current at 1 mM at -60 mV holding potential by two-electrode voltage clamp electrophysiology method relative to control; type: cell-based
Summary of the method: (§3)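 X. laevis oocytes injected with 0.9–1.8 ng cRNA for human α1, β2 and δ subunits (5:1:5) and stored at 18 °C in Barth's solution, pH 7.5. Two-electrode voltage clamp with 3 M KCl electrodes (~2–4 MΩ), perfused with recording solution at pH 7.4. Compound co-applied with 1 mM GABA. Initial and rebound currents expressed as fold increase over the 1 mM GABA response, mean ± S.E.M.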

[4] = molecular target: T1, Gamma-aminobutyric acid receptor subunit alpha-1/beta-2/delta (Homo sapiens); test: Agonist activity at human alpha1beta2delta GABAA receptor expressed in Xenopus laevis oocytes assessed as increase in current amplitude at 1 mM at -60 mV holding potential by two-electrode voltage clamp electrophysiology method; type: cell-based; summary of the method: as §3
[5] = molecular target: T1, Gamma-aminobutyric acid receptor subunit alpha-1/beta-2/delta (Homo sapiens); test: as §2, with “current by measuring rebound current” for “current”, “potential measured after termination of compound application” for “potential”; type: cell-based; summary of the method: as §3
[6] = molecular target: GABA-A receptor; GABA-A site (alpha1/beta2 interface) (Homo sapiens) (UniProt P14867+P47870); test: Modulation of human alpha1beta2 GABAA receptor expressed in Xenopus laevis oocytes assessed as increase in GABA-induced current at 1 mM at -60 mV holding potential by two-electrode voltage clamp electrophysiology method; type: cell-based
Summary of the method: (§4)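 cRNA for human α1β2 (1:1) or α1β2γ2S (5:1:5) subunits injected into X. laevis oocytes (0.9–1.8 ng) and stored at 18 °C in Barth's solution, pH 7.5. Two-electrode voltage clamp in perfused recording solution at pH 7.4. Test compound at 1 mM applied with 1 mM GABA. Currents normalized and given as fold potentiation.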

[7] = molecular target: GABA-A receptor; alpha-1/beta-2/gamma-2 (Homo sapiens) (UniProt P14867+P47870+P18507); test: Modulation of human alpha1beta2gamma2S GABAA receptor expressed in Xenopus laevis oocytes assessed as increase in GABA-induced current at 1 mM at -60 mV holding potential by two-electrode voltage clamp electrophysiology method; type: cell-based; summary of the method: as §4
[8] = molecular target: T1, Gamma-aminobutyric acid receptor subunit alpha-1/beta-2/delta (Homo sapiens); test: as §2, with “by measuring rebound current” for “at 1 mM”, “potential measured after termination of compound application” for “potential”; type: cell-based; summary of the method: as §3

%max (Rattus norvegicus [1])	Kb (Rattus norvegicus [2])	Structure (SMILES)	also measured
130%		CC(=O)C1=C(C)NC(=S)NC1c1cccc(O)c1 (stereo not given)	
198%		CCCC1=C(C(=O)OCC)C(c2cccc(O)c2)NC(=S)N1 (stereo not given)	
inactive	inactive	CCOC(=O)C1=C(C)NC(=S)NC1c1cccc(C)c1 (stereo not given)	
194%		COC(=O)C1=C(C)NC(=S)NC1c1cccc(O)c1 (stereo not given)	pKb (Rattus norvegicus [2]): 3.46; fold change (FC) [3]: 1.3; Activity [4]: inactive; Activity [5]: Active; Activity [6]: inactive; Activity [7]: inactive
130%		CCOC(=O)C1=C(C(C)C)NC(=S)NC1c1cccc(O)c1 (stereo not given)	
130%		CCOC(=O)C1=C(C(C)(C)C)NC(=S)NC1c1cccc(O)c1 (stereo not given)	
245%		CCOC(=O)C1=C(CC)NC(=S)NC1c1cccc(O)c1 (stereo not given)	pKb (Rattus norvegicus [2]): 3.98; fold change (FC) [3]: 1.4; Activity [4]: inactive; Activity [5]: Active; Activity [6]: inactive; Activity [7]: inactive
185%		CCOC(=O)C1=C(C)NC(=S)NC1c1cccc(O)c1 (stereo not given)	pKb (Rattus norvegicus [2]): 3.96; fold change (FC) [3]: 2.9; Activity [4]: inactive; Activity [6]: inactive; Activity [7]: inactive; Activity [8]: Dose-dependent effect
inactive	inactive	CCOC(=O)C1=C(C)NC(=S)NC1c1cccc(OC)c1 (stereo not given)	
inactive	inactive	CCOC(=O)C1=C(C)NC(=S)NC1c1cccc(F)c1 (stereo not given)	
171%		CCOC(=O)C1=C(C)NC(=S)N[C@@H]1c1cccc(O)c1	pKb (Rattus norvegicus [2]): 3.48
inactive	inactive	CCOC(=O)C1=C(C)NC(=O)NC1c1cccc(O)c1 (stereo not given)	fold change (FC) [3]: 6.2; Activity [4]: inactive; Activity [6]: inactive; Activity [7]: inactive
208%		CCOC(=O)C1=C(C)NC(=S)N[C@H]1c1cccc(O)c1	pKb (Rattus norvegicus [2]): 3.95
inactive	inactive	CCOC(=O)C1=C(C)NC(=S)NC1c1cccc(Cl)c1 (stereo not given)	

Further lines, the molecule ahead of its results:

Structure (SMILES)	%max (Rattus norvegicus [1])	Kb (Rattus norvegicus [2])	also measured
CCCCN1C(=S)NC(c2cccc(O)c2)C(C(=O)OCC)=C1C (stereo not given)	inactive	inactive	
CCOC(=O)C1=C(C)NC(=S)NC1c1cc(O)cc(O)c1 (stereo not given)	247%		pKb (Rattus norvegicus [2]): 3.83
CCOC(=O)C1=C(C)N=C(S)NC1C (stereo not given)	inactive	inactive	
CCOC(=O)C1=C(c2ccccc2)NC(=S)NC1c1cccc(O)c1 (stereo not given)	inactive	inactive	
CCOC(=O)C1=C(C)NC(=S)NC1c1ccc(O)c(O)c1 (stereo not given)	246%		pKb (Rattus norvegicus [2]): 3.68; fold change (FC) [3]: 2.7; Activity [4]: inactive; Activity [5]: Active; Activity [6]: inactive; Activity [7]: inactive
CCOC(=O)C1=C(C)N(c2ccccc2)C(=S)NC1c1cccc(O)c1 (stereo not given)	inactive	inactive	
CC1=C(C(=O)O)C(c2cccc(O)c2)NC(=S)N1 (stereo not given)	inactive	inactive	
CCOC(=O)C1=C(C)N(CC)C(=S)NC1c1cccc(O)c1 (stereo not given)	130%		
CCOC(=O)C1=C(C)NC(=S)NC1c1ccnn1C (stereo not given)	inactive	inactive	
CCOC(=O)C1=C(C)NC(=S)NC1c1ccccc1 (stereo not given)	inactive	inactive	
CCOC(=O)C1=C(C)N(C)C(=S)NC1c1cccc(O)c1 (stereo not given)	177%	87 µM	pKb (Rattus norvegicus [2]): 4.06; fold change (FC) [3]: 3.1; Activity [4]: inactive; Activity [5]: Active; Activity [6]: inactive; Activity [7]: inactive
CC1=C(C(=O)OCc2ccccc2)C(c2cccc(O)c2)NC(=S)N1 (stereo not given)	inactive	inactive	
CCC(=O)C1=C(CC)NC(=S)NC1c1cccc(O)c1 (stereo not given)	130%		
CCOC(=O)C1=C(C)NC(=S)NC1c1ccc(C)cc1 (stereo not given)	inactive	inactive	
CCOC(=O)C1=C(C)NC(=S)NC1c1cn(-c2ccccc2)nn1 (stereo not given)	inactive	inactive	
CCOC(=O)C1=C(C)NC(=O)NC1c1ccccc1 (stereo not given)	inactive	inactive	
CCOC(=O)C1=C(C)N=C(S)NC1c1cccc([N+](=O)[O-])c1 (stereo not given)	inactive	inactive	
CCOC(=O)C1=C2CCCN2C(=S)NC1c1cccc(O)c1 (stereo not given)	inactive	inactive	
CCOC(=O)C1=C(C)NC(=S)NC1c1ccc(O)cc1 (stereo not given)	inactive	inactive	
CCN(CC)C(=O)C1=C(C)NC(=S)NC1c1cccc(O)c1 (stereo not given)	inactive	inactive	
CCOC(=O)C1=C(C)N(C)C(=S)N(C)C1c1cccc(O)c1 (stereo not given)	inactive	inactive	
CCOC(=O)C1=C(C)NC(=S)NC1c1cccnc1 (stereo not given)	inactive	inactive	
CCOC(=O)C1=C(C)N(Cc2ccccc2)C(=S)NC1c1cccc(O)c1 (stereo not given)	inactive	inactive	
COC(=O)C1=C(C)NC(=O)NC1c1ccccc1 (stereo not given)		inactive	fold change (FC) [3]: 5.9; Activity [4]: inactive; Activity [6]: inactive; Activity [7]: inactive
COC(=O)C1=C(C)N(C)C(=S)NC1c1cccc(O)c1 (stereo not given)	inactive	inactive	
